# Measurements as given in ChEMBL document CHEMBL1142894, “Preparation of 5-aryl-3-alkylthio-l,2,4-triazoles and corresponding sulfones with antiinflammatory-analgesic activity” (Bioorg Med Chem, 2007).
# Calls of active or inactive are those of the source. The calls are words filed in the database; no cut-off is given here.
# Legend:
# Mus musculus [1] = assay: Antiinflammatory activity against carrageenan-induced paw edema in Swiss albino mouse assessed as swelling thickness at 100 mg/kg, po after 180 mins; format: functional
# Procedure, shortened: (§1)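 Oral dosing in 0.5% CMC; vehicle to controls. Then carrageenan (0.5 mg/25 ll, freshly suspended in 154 mM saline) injected into the right hind paw subplantar tissue; saline into the left paw. Right-left footpad thickness difference measured by dial gauge calliper every 90 min over 6 h. Inhibition % is relative to vehicle control. n = 6; mean ± SEM.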
# Mus musculus [2] = assay: Gastric-ulcerogenic effect in Swiss albino mouse assessed as lesions at 50 mg/kg, po; format: functional, organism-based; design: dose 50 mg/kg
# Procedure, shortened: (§2)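 Mice killed under deep ether anesthesia 3 h after the writhing test; the oral dose in 0.5% CMC was the one used in that test. Stomachs removed, opened along the great curvature and examined under a dissecting microscope for lesions or bleeding. Reported as ratio of ulceration; n = 6.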
# Mus musculus [3] = assay: Inhibition of p-benzoquinone-induced writhing in Swiss albino mouse at 100 mg/kg, po relative to control; format: functional
# Procedure, shortened: (§3)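 Mice, n = 6 per group, dosed orally with a suspension in 0.5% sodium CMC. 60 min later, 0.1 ml/10 g of 2.5% […] p-benzoquinone in distilled water given ip. Abdominal writhes counted per animal for 15 min, starting 5 min after injection. Expressed as % change in mean writhing count versus vehicle controls.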
# Mus musculus [4] = assay: Analgesic activity against p-benzoquinone-induced abdominal constriction in Swiss albino mouse assessed as number of writhings at 25 mg/kg, po; format: functional, Abdomen
# Procedure, shortened: (§4)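 Test samples given orally in 0.5% CMC; vehicle to controls. 60 min later, 2.5% (v/v) p-benzoquinone in distilled water, 0.1 ml/10 g, given i.p. Mice housed singly; writhes counted for 15 min starting 5 min after injection. Activity is % change from vehicle controls. n = 6; mean ± SEM.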
# Mus musculus [5] = assay: Inhibition of p-benzoquinone-induced writhing in Swiss albino mouse at 200 mg/kg, po relative to control; format: functional; procedure, shortened: as §3
# Mus musculus [6] = assay: Inhibition of carrageenan-induced paw edema in Swiss albino mouse at 100 mg/kg, po after 270 mins relative to control; format: functional; settings: 4.5 h; procedure, shortened: as §1
# Mus musculus [7] = assay: Inhibition of carrageenan-induced paw edema in Swiss albino mouse at 100 mg/kg, po after 90 mins relative to control; format: functional; settings: 1.5 h; procedure, shortened: as §1
# Mus musculus [8] = assay: Inhibition of carrageenan-induced paw edema in Swiss albino mouse at 50 mg/kg, po after 90 mins relative to control; format: functional; settings: 1.5 h
# Procedure, shortened: (§5)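 Mice, n = 6 per group. Test agent given orally as a suspension in 0.5% sodium CMC in distilled water; controls received vehicle only. Afterwards, 0.5 mg/25 ll carrageenan in saline (154 mM NaCl) injected subplantar into the right hind paw, saline into the left. Right-minus-left footpad thickness measured by dial gauge caliper every 90 min for 6 h. Inhibition is relative to vehicle-control group means.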
# Mus musculus [9] = assay: Antiinflammatory activity against carrageenan-induced paw edema in Swiss albino mouse assessed as swelling thickness at 100 mg/kg, po after 270 mins; format: functional; procedure, shortened: as §1
# Mus musculus [10] = assay: Analgesic activity against p-benzoquinone-induced abdominal constriction in Swiss albino mouse assessed as number of writhings at 200 mg/kg, po; format: functional, Abdomen; procedure, shortened: as §4
# Mus musculus [11] = assay: Inhibition of carrageenan-induced paw edema in Swiss albino mouse at 100 mg/kg, po after 180 mins relative to control; format: functional; settings: 3 h; procedure, shortened: as §1
# Mus musculus [12] = assay: Antiinflammatory activity against carrageenan-induced paw edema in Swiss albino mouse assessed as swelling thickness at 25 mg/kg, po after 270 mins; format: functional; procedure, shortened: as §1
# Mus musculus [13] = assay: Antiinflammatory activity against carrageenan-induced paw edema in Swiss albino mouse assessed as swelling thickness at 200 mg/kg, po after 90 mins; format: functional; procedure, shortened: as §1
# Mus musculus [14] = assay: Antiinflammatory activity against carrageenan-induced paw edema in Swiss albino mouse assessed as swelling thickness at 25 mg/kg, po after 90 mins; format: functional; procedure, shortened: as §1
# Mus musculus [15] = assay: Inhibition of carrageenan-induced paw edema in Swiss albino mouse at 100 mg/kg, po after 360 mins relative to control; format: functional; settings: 6 h; procedure, shortened: as §1
# Mus musculus [16] = assay: Acute toxicity in Swiss albino mouse assessed as lethal effect at 100 mg/kg/day, po after 72 hrs; format: organism-based; design: route oral; settings: in vivo
# Procedure, shortened: (§6)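 Oral single dose suspended in 0.5% carboxymethylcellulose, given after a 24 h fast; food and water returned 1 h after dosing. Vehicle-only controls. Mice observed at 1 h, then once daily for 72 h, for toxic signs and mortality.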
# Mus musculus [17] = assay: Analgesic activity against p-benzoquinone-induced abdominal constriction in Swiss albino mouse assessed as number of writhings at 100 mg/kg, po; format: functional, Abdomen; procedure, shortened: as §4
# Mus musculus [18] = assay: Inhibition of carrageenan-induced paw edema in Swiss albino mouse at 50 mg/kg, po after 360 mins relative to control; format: functional; settings: 6 h; procedure, shortened: as §5
# Mus musculus [19] = assay: Gastric-ulcerogenic effect in Swiss albino mouse assessed as lesions at 25 mg/kg, po; format: functional, organism-based; design: dose 25 mg/kg; procedure, shortened: as §2
# Mus musculus [20] = assay: Inhibition of p-benzoquinone-induced writhing in Swiss albino mouse at 25 mg/kg, po relative to control; format: functional; procedure, shortened: as §3
# Mus musculus [21] = assay: Antiinflammatory activity against carrageenan-induced paw edema in Swiss albino mouse assessed as swelling thickness at 25 mg/kg, po after 360 mins; format: functional; procedure, shortened: as §1
# Mus musculus [22] = assay: Inhibition of carrageenan-induced paw edema in Swiss albino mouse at 50 mg/kg, po after 270 mins relative to control; format: functional; settings: 4.5 h; procedure, shortened: as §5
# Mus musculus [23] = assay: Inhibition of p-benzoquinone-induced writhing in Swiss albino mouse at 50 mg/kg, po relative to control; format: functional; procedure, shortened: as §3
# Mus musculus [24] = assay: Antiinflammatory activity against carrageenan-induced paw edema in Swiss albino mouse assessed as swelling thickness at 200 mg/kg, po after 180 mins; format: functional; procedure, shortened: as §1
# Mus musculus [25] = assay: Antiinflammatory activity against carrageenan-induced paw edema in Swiss albino mouse assessed as swelling thickness at 50 mg/kg, po after 90 mins; format: functional; procedure, shortened: as §1
# Mus musculus [26] = assay: Antiinflammatory activity against carrageenan-induced paw edema in Swiss albino mouse assessed as swelling thickness at 100 mg/kg, po after 360 mins; format: functional; procedure, shortened: as §1
# Mus musculus [27] = assay: Acute toxicity in Swiss albino mouse assessed as lethal effect at 25 mg/kg/day, po after 72 hrs; format: organism-based; design: route oral; settings: in vivo; procedure, shortened: as §6
# Mus musculus [28] = assay: Antiinflammatory activity against carrageenan-induced paw edema in Swiss albino mouse assessed as swelling thickness at 50 mg/kg, po after 270 mins; format: functional; procedure, shortened: as §1
# Mus musculus [29] = assay: Gastric-ulcerogenic effect in Swiss albino mouse assessed as lesions at 100 mg/kg, po; format: functional, organism-based; design: dose 100 mg/kg; procedure, shortened: as §2
# Mus musculus [30] = assay: Analgesic activity against p-benzoquinone-induced abdominal constriction in Swiss albino mouse assessed as number of writhings at 50 mg/kg, po; format: functional, Abdomen; procedure, shortened: as §4
# Mus musculus [31] = assay: Acute toxicity in Swiss albino mouse assessed as lethal effect at 50 mg/kg/day, po after 72 hrs; format: organism-based; design: route oral; settings: in vivo; procedure, shortened: as §6
# Mus musculus [32] = assay: Inhibition of carrageenan-induced paw edema in Swiss albino mouse at 50 mg/kg, po after 180 mins relative to control; format: functional; settings: 3 h; procedure, shortened: as §1
# Mus musculus [33] = assay: Antiinflammatory activity against carrageenan-induced paw edema in Swiss albino mouse assessed as swelling thickness at 50 mg/kg, po after 360 mins; format: functional; procedure, shortened: as §1
# Mus musculus [34] = assay: Acute toxicity in Swiss albino mouse assessed as lethal effect at 200 mg/kg/day, po after 72 hrs; format: organism-based; design: route oral; settings: in vivo; procedure, shortened: as §6
# Mus musculus [35] = assay: Antiinflammatory activity against carrageenan-induced paw edema in Swiss albino mouse assessed as swelling thickness at 25 mg/kg, po after 180 mins; format: functional; procedure, shortened: as §1
# Mus musculus [36] = assay: Antiinflammatory activity against carrageenan-induced paw edema in Swiss albino mouse assessed as swelling thickness at 200 mg/kg, po after 360 mins; format: functional; procedure, shortened: as §1
# Mus musculus [37] = assay: Antiinflammatory activity against carrageenan-induced paw edema in Swiss albino mouse assessed as swelling thickness at 200 mg/kg, po after 270 mins; format: functional; procedure, shortened: as §1
# Mus musculus [38] = assay: Antiinflammatory activity against carrageenan-induced paw edema in Swiss albino mouse assessed as swelling thickness at 50 mg/kg, po after 180 mins; format: functional; procedure, shortened: as §1
# Mus musculus [39] = assay: Antiinflammatory activity against carrageenan-induced paw edema in Swiss albino mouse assessed as swelling thickness at 100 mg/kg, po after 90 mins; format: functional; procedure, shortened: as §1
SMILES,Activity (Mus musculus [1]),Activity (Mus musculus [2]),inhibition in vivo at 100 mg/kg (Mus musculus [3]) [%],Activity (Mus musculus [4]),inhibition in vivo at 200 mg/kg (Mus musculus [5]) [%],inhibition in vivo at 100 mg/kg (Mus musculus [6]) [%],inhibition in vivo at 100 mg/kg (Mus musculus [7]) [%],inhibition in vivo at 50 mg/kg (Mus musculus [8]) [%],Activity (Mus musculus [9]),Activity (Mus musculus [10]),inhibition in vivo at 100 mg/kg (Mus musculus [11]) [%],Activity (Mus musculus [12]),Activity (Mus musculus [13]),Activity (Mus musculus [14]),inhibition in vivo at 100 mg/kg (Mus musculus [15]) [%],Activity (Mus musculus [16]),Activity (Mus musculus [17]),inhibition in vivo at 50 mg/kg (Mus musculus [18]) [%],Activity (Mus musculus [19]),inhibition in vivo at 25 mg/kg (Mus musculus [20]) [%],also measured
CS(=O)(=O)c1nc(-c2ccc(Cl)cc2)n[nH]1,42.8 10^-2mm,Active,34.5,42.8,8.9,21.4,16.3,18,46.2 10^-2mm,46.8,16.9,69.5 10^-2mm,59.4 10^-2mm,55.2 10^-2mm,25.6,Non-toxic,31,30.3,Active,16.7,Activity (Mus musculus [21]): 75.4 10^-2mm; inhibition in vivo at 50 mg/kg (Mus musculus [22]): 26.1%; inhibition in vivo at 50 mg/kg (Mus musculus [23]): 42.8%; Activity (Mus musculus [24]): 65.8 10^-2mm; Activity (Mus musculus [25]): 43.6 10^-2mm; Activity (Mus musculus [26]): 51.2 10^-2mm; Activity (Mus musculus [27]): Non-toxic; Activity (Mus musculus [28]): 47.9 10^-2mm; Activity (Mus musculus [29]): Active; Activity (Mus musculus [30]): 29.4; Activity (Mus musculus [31]): Non-toxic; inhibition in vivo at 50 mg/kg (Mus musculus [32]): 22.2%; Activity (Mus musculus [33]): 50.2 10^-2mm; Activity (Mus musculus [34]): Non-toxic; Activity (Mus musculus [35]): 62.8 10^-2mm; Activity (Mus musculus [36]): 76.1 10^-2mm; Activity (Mus musculus [37]): 69.4 10^-2mm; Activity (Mus musculus [38]): 46.2 10^-2mm; Activity (Mus musculus [39]): 37.5 10^-2mm
CCS(=O)(=O)c1nc(-c2ccc(Br)cc2)n[nH]1,38.3 10^-2mm,Active,25.6,40.9,1.6,22.3,28.3,35.2,45.7 10^-2mm,50.6,25.6,67.8 10^-2mm,57.4 10^-2mm,54.6 10^-2mm,27.5,Non-toxic,35.2,30,Active,20.4,Activity (Mus musculus [21]): 75.1 10^-2mm; inhibition in vivo at 50 mg/kg (Mus musculus [22]): 24.2%; inhibition in vivo at 50 mg/kg (Mus musculus [23]): 30.2%; Activity (Mus musculus [24]): 61.5 10^-2mm; Activity (Mus musculus [25]): 40.4 10^-2mm; Activity (Mus musculus [26]): 49.9 10^-2mm; Activity (Mus musculus [27]): Non-toxic; Activity (Mus musculus [28]): 49.1 10^-2mm; Activity (Mus musculus [29]): Active; Activity (Mus musculus [30]): 35.9; Activity (Mus musculus [31]): Non-toxic; inhibition in vivo at 50 mg/kg (Mus musculus [32]): 26.8%; Activity (Mus musculus [33]): 50.4 10^-2mm; Activity (Mus musculus [34]): Non-toxic; Activity (Mus musculus [35]): 62.8 10^-2mm; Activity (Mus musculus [36]): 76.2 10^-2mm; Activity (Mus musculus [37]): 68.5 10^-2mm; Activity (Mus musculus [38]): 43.5 10^-2mm; Activity (Mus musculus [39]): 32.1 10^-2mm
